Experimental data as given in ChEMBL document CHEMBL1149444, “Discovery of imidazo[1,2-b][1,2,4]triazines as GABA(A) alpha2/3 subtype selective agonists for the treatment of anxiety” (J Med Chem, 2006).
pKi: −log10 of the molar value.

Columns and labels:
[1] = molecular target: T1, GABA-A receptor; alpha-1/beta-3/gamma-2 (Homo sapiens) (UniProt P14867+P18507+P28472); assay: Efficacy against recombinant human GABAA alpha1 receptor plus beta3gamma2 expressed in L(tk-) cells by whole cell patch clamp method relative to chlordiazepoxide; type: functional, cell-based
Summary of the method: (§1)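 Whole-cell patch clamp on L(tk-) cells stably expressing the receptor (alpha plus beta3gamma2). GABA applied at an EC20-equivalent concentration. Modulation of the current measured with increasing test concentrations. Efficacy expressed relative to the maximal chlordiazepoxide response (set at 1.00) or as a percentage.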

[2] = molecular target: T2, GABA-A receptor; alpha-3/beta-3/gamma-2 (Homo sapiens) (UniProt P18507+P28472+P34903); assay: Efficacy against recombinant human GABAA alpha3 receptor plus beta-3-gamma-2 expressed in L(tk-) cells by whole cell patch clamp method relative to chlordiazepoxide; type: functional, cell-based; summary of the method: as §1
[3] = molecular target: T3, GABA-A receptor; alpha-2/beta-3/gamma-2 (Homo sapiens, UniProt P18507+P28472+P47869); assay: Displacement of [3H] Ro15-1788 from recombinant human GABAA alpha2 receptor plus beta-3-gamma-2 expressed in L(tk-) cells; type: cell-based
T3 sequence (P18507 whole entry): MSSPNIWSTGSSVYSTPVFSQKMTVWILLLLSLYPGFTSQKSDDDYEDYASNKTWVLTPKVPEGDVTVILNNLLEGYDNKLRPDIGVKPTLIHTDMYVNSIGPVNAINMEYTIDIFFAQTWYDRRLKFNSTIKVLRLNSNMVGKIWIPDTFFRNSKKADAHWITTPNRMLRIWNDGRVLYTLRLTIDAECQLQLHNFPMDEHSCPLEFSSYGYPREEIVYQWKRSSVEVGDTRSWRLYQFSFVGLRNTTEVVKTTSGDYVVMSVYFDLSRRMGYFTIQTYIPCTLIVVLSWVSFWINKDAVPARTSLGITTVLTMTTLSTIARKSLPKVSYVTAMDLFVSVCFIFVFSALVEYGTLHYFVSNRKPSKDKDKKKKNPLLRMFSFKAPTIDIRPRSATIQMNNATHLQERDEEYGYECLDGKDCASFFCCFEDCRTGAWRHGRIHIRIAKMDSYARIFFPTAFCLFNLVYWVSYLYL
T3 sequence (P28472 whole entry): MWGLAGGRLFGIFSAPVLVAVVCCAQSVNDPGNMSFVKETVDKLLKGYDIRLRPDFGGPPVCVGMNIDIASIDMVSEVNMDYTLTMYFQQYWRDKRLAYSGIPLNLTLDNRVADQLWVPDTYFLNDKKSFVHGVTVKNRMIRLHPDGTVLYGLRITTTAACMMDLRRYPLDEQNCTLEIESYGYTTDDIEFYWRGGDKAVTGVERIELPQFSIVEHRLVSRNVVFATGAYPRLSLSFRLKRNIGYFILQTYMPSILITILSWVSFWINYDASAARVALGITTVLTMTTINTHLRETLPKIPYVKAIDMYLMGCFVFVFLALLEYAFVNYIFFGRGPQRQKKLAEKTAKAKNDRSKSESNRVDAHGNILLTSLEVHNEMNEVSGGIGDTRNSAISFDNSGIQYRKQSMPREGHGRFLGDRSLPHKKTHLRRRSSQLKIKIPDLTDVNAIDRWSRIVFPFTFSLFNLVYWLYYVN
T3 sequence (P47869 whole entry): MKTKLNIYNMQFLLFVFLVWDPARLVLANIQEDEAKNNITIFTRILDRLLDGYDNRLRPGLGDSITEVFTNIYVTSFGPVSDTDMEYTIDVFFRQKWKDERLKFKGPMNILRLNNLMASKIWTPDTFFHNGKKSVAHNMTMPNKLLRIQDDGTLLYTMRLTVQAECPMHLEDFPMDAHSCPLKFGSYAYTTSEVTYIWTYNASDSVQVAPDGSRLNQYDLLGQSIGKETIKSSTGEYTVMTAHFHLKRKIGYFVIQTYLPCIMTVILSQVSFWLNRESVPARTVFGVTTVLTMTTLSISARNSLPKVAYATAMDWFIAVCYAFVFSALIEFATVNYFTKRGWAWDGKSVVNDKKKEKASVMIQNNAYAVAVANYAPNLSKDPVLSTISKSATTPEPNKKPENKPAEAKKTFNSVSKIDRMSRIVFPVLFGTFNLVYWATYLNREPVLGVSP

[4] = molecular target: T4, GABA-A receptor; alpha-1/beta-3/gamma-2 (Homo sapiens, UniProt P14867+P18507+P28472); assay: Displacement of [3H]Ro 15-1788 from recombinant human GABAA alpha-1 receptor plus beta3gamma2 expressed in L(tk-) cells; type: cell-based
T4 sequence (P14867 whole entry): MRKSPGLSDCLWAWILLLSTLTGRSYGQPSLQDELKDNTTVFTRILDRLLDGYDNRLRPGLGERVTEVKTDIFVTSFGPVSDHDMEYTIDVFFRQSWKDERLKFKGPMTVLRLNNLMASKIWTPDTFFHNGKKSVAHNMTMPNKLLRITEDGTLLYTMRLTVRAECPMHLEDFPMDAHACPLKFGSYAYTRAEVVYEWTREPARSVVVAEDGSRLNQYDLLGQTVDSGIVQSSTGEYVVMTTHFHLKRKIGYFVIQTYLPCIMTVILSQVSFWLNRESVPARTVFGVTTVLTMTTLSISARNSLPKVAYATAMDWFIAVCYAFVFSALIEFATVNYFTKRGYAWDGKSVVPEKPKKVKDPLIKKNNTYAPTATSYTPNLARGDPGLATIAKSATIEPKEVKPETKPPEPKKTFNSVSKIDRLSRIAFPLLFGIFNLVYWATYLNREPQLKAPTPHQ
T4 sequence (P18507 whole entry): T3 sequence (P18507 whole entry)
T4 sequence (P28472 whole entry): T3 sequence (P28472 whole entry)

[5] = molecular target: T1, GABA-A receptor; alpha-1/beta-3/gamma-2 (Homo sapiens); assay: Efficacy against recombinant human GABAA alpha-1 receptor plus beta3gamma2 expressed in L(tk-) cells by whole cell patch clamp method; type: functional, cell-based; summary of the method: as §1
[6] = molecular target: T1, GABA-A receptor; alpha-1/beta-3/gamma-2 (Homo sapiens); assay: Efficacy against recombinant human GABAA alpha1 receptor plus beta-3-gamma-2 expressed in L(tk-) cells by modulation of chloride ion flux relative to chlordiazepoxide; type: functional, cell-based
Summary of the method: (§2)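 Same L(tk-) lines expressing beta3gamma2 with alpha1 or alpha3. 36Cl ion flux evoked by an EC20-equivalent concentration of GABA, measured in the presence of about 1000 x Ki of test compound. Efficacy expressed relative to the maximal chlordiazepoxide response (1.00). Mean of at least seven independent experiments.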

[7] = molecular target: T2, GABA-A receptor; alpha-3/beta-3/gamma-2 (Homo sapiens); assay: Efficacy against recombinant human GABAA alpha-3 receptor plus beta3gamma2 expressed in L(tk-) cells by modulation of chloride ion flux relative to chlordiazepoxide; type: functional, cell-based; summary of the method: as §2
[8] = Plasma clearance in rat at 1 mg/kg, iv or 1 mg/kg, po; type: ADME, organism-based
Summary of the method: (§3)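 Rat pharmacokinetics after dosing at 1 mg/kg iv and 1 mg/kg po. Plasma clearance in mL/min/kg, half-life in h and volume of distribution in L/kg.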

[9] = Oral bioavailability in rat at 1 mg/kg, iv or 1 mg/kg, po; type: ADME, organism-based; conditions: in vivo
Summary of the method: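 Pharmacokinetics in rat, dog or rhesus after 1 mg/kg iv and 1 mg/kg po dosing. Plasma clearance (mL/min/kg), half-life (h), volume of distribution (L/kg) and oral bioavailability (%) were derived.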

[10] = Volume of distribution in rat at 1 mg/kg, iv or 1 mg/kg, po; type: ADME, organism-based; conditions: in vivo, read-out: Vdss; summary of the method: as §3
[11] = Half life in rat at 1 mg/kg, […] 1 mg/kg, po; type: ADME, organism-based; conditions: in vivo; summary of the method: as §3

Row | SMILES | Efficacy [1] [%] | Efficacy [2] [%] | pKi [3] | pKi [4] | Efficacy [5] [%] | Efficacy [6] [%] | Efficacy [7] [%] | clearance [8] [mL/min/kg] | bioavailability [9] [%] | Vd [10] [L/kg] | half-life [11] [h]
1 | CN1C(=O)CN=C(c2ccccc2)c2cc(Cl)ccc21 | 93 | 80 | – | – | – | – | – | – | – | – | –
2 | CC(C)(O)c1ccn2c(-c3ccc(F)c(-c4cccnc4)c3)cnc2n1 | 6 | – | 8.40 | – | – | – | – | – | – | – | –
3 | N#Cc1cc(F)ccc1-c1cc(-c2cnc3nc(C(F)(F)F)cnn23)ccc1F | – | -6 | 9.10 | 9.60 | -13 | – | – | – | – | – | –
4 | Cc1cnn2c(-c3cccc(-c4ccccc4C#N)c3)cnc2n1 | – | 34 | 8.92 | 8.82 | -21 | – | – | – | – | – | –
5 | N#Cc1cc(F)ccc1-c1cc(-c2cnc3nc(C(F)(F)F)ccn23)ccc1F | -3 | 25 | 9.14 | – | – | – | – | – | – | – | –
6 | CCO/N=C(\C)c1ccc2c(c1)ncn2-c1cccc(-c2cccnc2)c1 | 40 | 99 | 7.85 | 8.70 | – | – | – | – | – | – | –
7 | Cc1ccn2c(-c3cccc(-c4ccccc4C#N)c3)cnc2n1 | 7 | 69 | 9.40 | 9.40 | – | – | – | – | – | – | –
8 | Cc1ccn2c(-c3cccc(-c4ccccc4C#N)c3)cnc2c1 | – | 55 | 8.43 | – | -10 | – | – | – | – | – | –
9 | Cc1cnn2c(-c3cccc(-c4ccccc4C#N)c3)cnc2c1 | – | – | 7.72 | 7.89 | – | -20 | 26 | – | – | – | –
10 | CC(C)(O)c1cnn2c(-c3ccc(F)c(-c4c(F)cc(F)cc4C#N)c3)cnc2n1 | 0 | 37 | 9.00 | 9.82 | – | – | – | 1 | 64 | 5.8 | 69
11 | CC(C)(O)c1cnn2c(-c3ccc(F)c(-c4ccc(F)cc4C#N)c3)cnc2n1 | – | 43 | 8.68 | 8.92 | -15 | – | – | 1.1 | – | 3.4 | 38
